Experimental data as given in ChEMBL document CHEMBL1122854, “Novel bis[1,6-dihydro-6,6-dimethyl-1,3,5-triazine-2,4-diamines] as antitrypanosomal agents” (1985).
Values joined by “and” are separate entries in the source; they are usually repeats but may differ in a detail not shown here. Equal entries are not always repeated.

Tests used:
Format in all cases: functional
Settings in all cases: route subcutaneous
[1] = test system: Trypanosoma brucei rhodesiense; experiment: Antitrypanosomal activity against Trypanosoma rhodesiense infections in mice, 424 mg/kg administered subcutaneously
In short: (§1)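 IUR/HA Swiss mice (six weeks old, 30-32 g) infected i.p. with Wellcome CT strain T. rhodesiense. A single subcutaneous dose in peanut oil was given about 2 h after inoculation, with five mice per dose level. Positive control was stilbamidine or 2-hydroxystilbamidine isethionate at 40 mg/kg. Deaths before day 4 were scored toxic, and 30-day survivors cured.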

[2] = test system: Trypanosoma brucei rhodesiense; experiment: Antitrypanosomal activity was evaluated against Trypanosoma rhodesiense infections in mice, at dose 106 mg/kg, administered subcutaneously;Toxic; in short: as §1
[3] = test system: Trypanosoma brucei rhodesiense; experiment: Antitrypanosomal activity was evaluated against Trypanosoma rhodesiense infections in mice, at dose 1.6 mg/kg, administered subcutaneously
In short: (§2)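 Six-week-old IUR/HA Swiss mice (30-32 g), 5 per dose, infected ip with 0.5 mL of a 1:50 000 dilution of heparinized heart blood from donor mice infected 3 days before (Wellcome CT strain). Single sc dose in peanut oil about 2 h post-inoculation. Deaths before day 4 counted toxic. ΔMST versus untreated controls; survivors at 30 days counted cured.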

[4] = test system: Trypanosoma brucei rhodesiense; experiment: Antitrypanosomal activity against Trypanosoma rhodesiense infections in mice, 106 mg/kg administered subcutaneously; in short: as §2
[5] = test system: Trypanosoma brucei rhodesiense; experiment: Anti-trypanosomal activity against Trypanosoma rhodesiense infections in mice, 26 mg/kg administered subcutaneously; in short: as §2
[6] = test system: Trypanosoma brucei rhodesiense; experiment: Antitrypanosomal activity against Trypanosoma rhodesiense infections in mice, 3.3 mg/kg administered subcutaneously; in short: as §2
[7] = test system: Trypanosoma brucei rhodesiense; experiment: Antitrypanosomal activity against Trypanosoma rhodesiense infections in mice, 6.6 mg/kg administered subcutaneously; in short: as §2
[8] = test system: Trypanosoma brucei rhodesiense; experiment: Antitrypanosomal activity was evaluated against Trypanosoma rhodesiense infections in mice, at dose 424 mg/kg, administered subcutaneously;Toxic; in short: as §1
[9] = test system: Trypanosoma brucei rhodesiense; experiment: Antitrypanosomal activity was evaluated against Trypanosoma rhodesiense infections in mice, at dose 424 mg/kg, administered subcutaneously; in short: as §2
[10] = test system: Trypanosoma brucei rhodesiense; experiment: Antitrypanosomal activity was evaluated against Trypanosoma rhodesiense infections in mice, at dose 26 mg/kg, administered subcutaneously;Toxic; in short: as §1
Mus musculus [11] = experiment: Antitrypanosomal activity was evaluated against Trypanosoma rhodesiense infections in mice, at dose 13 mg/kg, administered subcutaneously;Cures; in short: as §1
Mus musculus [12] = experiment: Antitrypanosomal activity was evaluated against Trypanosoma rhodesiense infections in mice, at dose 212 mg/kg, administered subcutaneously;Cures; in short: as §1
Mus musculus [13] = experiment: Antitrypanosomal activity was evaluated against Trypanosoma rhodesiense infections in mice, at dose 26 mg/kg, administered subcutaneously;Cures; in short: as §1
Mus musculus [14] = experiment: Antitrypanosomal activity was evaluated against Trypanosoma rhodesiense infections in mice, at dose 106 mg/kg, administered subcutaneously;Cures; in short: as §1
Mus musculus [15] = experiment: Antitrypanosomal activity was evaluated against Trypanosoma rhodesiense infections in mice, at dose 6.6 mg/kg, administered subcutaneously;Cures; in short: as §1
Mus musculus [16] = experiment: Antitrypanosomal activity was evaluated against Trypanosoma rhodesiense infections in mice, at dose 53 mg/kg, administered subcutaneously;Cures; in short: as §1
[17] = test system: Trypanosoma brucei rhodesiense; experiment: (§3) Antitrypanosomal activity was evaluated against Trypanosoma rhodesiense infections in mice, at dose 212 mg/kg, administered subcutaneously; in short: as §2
[18] = test system: Trypanosoma brucei rhodesiense; experiment: Antitrypanosomal activity was evaluated against Trypanosoma rhodesiense infections in mice, at dose 53 mg/kg, administered subcutaneously; in short: as §2
[19] = test system: Trypanosoma brucei rhodesiense; experiment: Antitrypanosomal activity was evaluated against Trypanosoma rhodesiense infections in mice, at dose 26 mg/kg, administered subcutaneously; in short: as §1
[20] = test system: Trypanosoma brucei rhodesiense; experiment: Antitrypanosomal activity was evaluated against Trypanosoma rhodesiense infections in mice, at dose 106 mg/kg, administered subcutaneously; in short: as §1
Mus musculus [21] = experiment: Antitrypanosomal activity was evaluated against Trypanosoma rhodesiense infections in mice, at dose 424 mg/kg, administered subcutaneously;Cures; in short: as §1
Mus musculus [22] = experiment: Antitrypanosomal activity was evaluated against Trypanosoma rhodesiense infections in mice, at dose 212 mg/kg, administered subcutaneously;Toxic; in short: as §1
Mus musculus [23] = experiment: Antitrypanosomal activity was evaluated against Trypanosoma rhodesiense infections in mice, at dose 13 mg/kg, administered subcutaneously; in short: as §1
Mus musculus [24] = experiment: Antitrypanosomal activity was evaluated against Trypanosoma rhodesiense infections in mice, at dose 6.6 mg/kg, administered subcutaneously; in short: as §1
Mus musculus [25] = experiment: as §3; in short: as §1

| Structure (SMILES) | Toxic [1] | Delta MST [4] | Delta MST [5] | Delta MST [6] | Delta MST [7] | Delta MST [9] | Toxic [20] | other results |
| --- | --- | --- | --- | --- | --- | --- | --- | --- |
| CC1(C)N=C(N)N=C(N)N1c1ccc2c(c1)S(=O)(=O)c1cc(N3C(N)=NC(N)=NC3(C)C)ccc1C2.Cl.Cl | 5 | -0.3 days | 0 days | 0 days | 0.2 days | – | – | Toxic [2]: 4; Delta MST [3]: 0 days |
| CC1(C)N=C(N)N=C(N)N1c1ccc(CC(Cc2ccc(N3C(N)=NC(N)=NC3(C)C)cc2)C(=O)O)cc1.Cl.Cl | – | 0.2 days | 0 days | – | – | 0 days | – | Toxic [8]: 2 |
| CC1(C)N=C(N)N=C(N)N1c1ccc(OCCCCOc2ccc(N3C(N)=NC(N)=NC3(C)C)cc2)cc1.Cl.Cl | 5 | 1 days | 0.3 days | 0.2 days | 0 days | – | – | Toxic [10]: 1; Toxic [2]: 4; Delta MST [3]: 0 days |
| COc1cc(-c2ccc(N3C(N)=NC(N)=NC3(C)C)c(OC)c2)ccc1N1C(N)=NC(N)=NC1(C)C.Cl.Cl | 5 | 11.2 days | 8.9 days | 7.2 days | 13.5 days | – | – | Cures (Mus musculus [11]): 3; Cures (Mus musculus [12]): 2; Cures (Mus musculus [13]): 4; Cures (Mus musculus [14]): 2; Cures (Mus musculus [15]): 3; Cures (Mus musculus [16]): 3; Delta MST [3]: 2.2 days; Delta MST [17]: 3.2 days; Delta MST [18]: 4.9 days |
| CC1(C)N=C(N)N=C(N)N1c1ccc(SSc2ccc(N3C(N)=NC(N)=NC3(C)C)cc2)cc1.Cl.Cl | – | 0.1 days | 0.1 days | – | – | 0.5 days | – | – |
| CC1(C)N=C(N)N=C(N)N1c1cccc(N2C(N)=NC(N)=NC2(C)C)c1.Cl.Cl | 5 | – | 0 days | 0 days | 0 days | – | 5 | Toxic [19]: 1; Delta MST [3]: 0 days |
| Cl.Cl.NC1=NC2(CCCCC2)NC(Nc2ccc(CCc3ccc(NC4=NC5(CCCCC5)NC(N)=N4)cc3)cc2)=N1 | – | 0.2 days | 0.2 days | – | – | 0.2 days | – | – |
| CC1(C)N=C(N)N=C(N)N1c1ccc(OCCOc2ccc(N3C(N)=NC(N)=NC3(C)C)cc2)cc1.Cl.Cl | 5 | – | 8.9 days | 1 days | 2.6 days | – | 5 | Toxic [10]: 4; Delta MST [3]: 2.8 days |
| CC1(C)N=C(N)N=C(N)N1c1ccc(Cc2ccc(N3C(N)=NC(N)=NC3(C)C)cc2[N+](=O)[O-])c([N+](=O)[O-])c1.Cl.Cl | 5 | – | 0.6 days | – | – | – | 5 | – |
| Cl.Cl.NC1=NC2(CCCCC2)N(c2ccc(CCc3ccc(N4C(N)=NC(N)=NC45CCCCC5)cc3)cc2)C(N)=N1 | – | 12 days | 1.3 days | – | – | – | – | Cures (Mus musculus [12]): 3; Cures (Mus musculus [13]): 2; Cures (Mus musculus [14]): 3; Cures (Mus musculus [21]): 4; Cures (Mus musculus [16]): 2; Toxic [8]: 1; Toxic (Mus musculus [22]): 1; Delta MST [17]: 11 days; Delta MST [18]: 9 days |
| Cl.Cl.NC1=NC(C2CCC3(CC2)N=C(N)N=C(N)N3c2ccc(Cl)cc2)N(c2ccc(Cl)cc2)C(N)=N1 (configuration not stated) | 5 | – | 1 days | – | – | – | 4 | – |
| CC1(C)N=C(N)NC(Nc2ccc(CCc3ccc(NC4=NC(C)(C)N=C(N)N4)cc3)cc2)=N1.Cl | – | 0.8 days | 0.2 days | – | – | 0 days | – | Toxic [8]: 3 |
| CC1(C)N=C(N)N=C(N)N1c1ccc(OCCCCCOc2ccc(N3C(N)=NC(N)=NC3(C)C)cc2)cc1.Cl.Cl | 5 | – | – | 0.2 days | 0.4 days | – | 5 | Toxic [19]: 5; Toxic (Mus musculus [23]): 5; Delta MST [3]: 0 days |
| CC1(C)N=C(N)N=C(N)N1c1ccc(Sc2ccc(N3C(N)=NC(N)=NC3(C)C)cc2)cc1.Cl.Cl | 5 | – | 2.7 days | 0.6 days | 0.6 days | – | 5 | Toxic [10]: 1 |
| Cc1cc(S(=O)(=O)c2ccc(N3C(N)=NC(N)=NC3(C)C)cc2)ccc1N1C(N)=NC(N)=NC1(C)C.Cl.Cl | 5 | – | 0.7 days | 0.2 days | 0.4 days | – | 5 | Toxic [10]: 4 |
| Cc1ccc(NC(=O)Nc2ccc(C)c(N3C(N)=NC(N)=NC3(C)C)c2)cc1N1C(N)=NC(N)=NC1(C)C.Cl.Cl | 5 | 0 days | 0 days | – | – | – | – | Toxic [10]: 2; Toxic [2]: 2 |
| CC1(C)N=C(N)N=C(N)N1c1cc(C(=O)O)cc(N2C(N)=NC(N)=NC2(C)C)c1.Cl.Cl | – | 0.1 days | -0.1 days | – | – | -0.1 days | – | – |
| CC1(C)N=C(N)N=C(N)N1c1ccc(OCCCCCCCCCCCCOc2ccc(N3C(N)=NC(N)=NC3(C)C)cc2)cc1.Cl.Cl | – | 0.8 days | 0.2 days | – | – | 0.8 days | – | Delta MST [17]: 0.8 days; Delta MST [18]: 0.4 days |
| CC1(C)N=C(N)N=C(N)N1c1cc(Cl)c(N2C(N)=NC(N)=NC2(C)C)c(Cl)c1.Cl.Cl | – | – | – | – | – | – | – | Toxic (Mus musculus [22]): 4; Delta MST [17]: -0.2 days; Delta MST [18]: -0.2 days |
| CC1(C)N=C(N)NC(Nc2ccc(NC3=NC(C)(C)N=C(N)N3)cc2)=N1.Cl.Cl | 5 | 1.9 days | 1.3 days | – | – | – | 4 | – |
| CC1(C)N=C(N)N=C(N)N1c1ccc(N2C(N)=NC(N)=NC2(C)C)cc1.Cl.Cl | 3 | 0.2 days | 0 days | -0.1 days | 0.1 days | 1 days | – | Delta MST [3]: 0.1 days |
| CC1(C)N=C(N)N=C(N)N1c1cccc2c(N3C(N)=NC(N)=NC3(C)C)cccc12.Cl.Cl | – | -0.3 days | 1.1 days | – | – | -0.3 days | – | Toxic [8]: 3 |
| CC1(C)N=C(N)N=C(N)N1c1ccc(OCCCCCCOc2ccc(N3C(N)=NC(N)=NC3(C)C)cc2)cc1.Cl.Cl | 5 | – | – | – | – | – | 5 | Toxic (Mus musculus [24]): 1; Toxic [19]: 5; Toxic (Mus musculus [23]): 5 |
| CC1(C)N=C(N)N=C(N)N1c1ccc(OCCCCCCCCCCOc2ccc(N3C(N)=NC(N)=NC3(C)C)cc2)cc1.Cl.Cl | – | 0.1 days | -0.1 days | – | – | 0.1 days | – | – |
| CC1(C)N=C(N)N=C(N)N1c1ccc2oc3ccc(N4C(N)=NC(N)=NC4(C)C)cc3c2c1.Cl.Cl | 5 | – | -0.2 days | – | -0.2 days | – | 5 | Delta MST [3]: 0.2 days |
| CC1(C)N=C(N)N=C(N)N1c1ccc(C(c2ccccc2)c2ccc(N3C(N)=NC(N)=NC3(C)C)cc2)cc1.Cl.Cl | 5 | 4.3 days | – | – | – | – | 2 | Toxic (Mus musculus [25]): 2; Delta MST [17]: 4.3 days; Delta MST ([18]; 53 mg/kg): 2.3 days and 2.8 days |
| Cc1ccc(N2C(N)=NC(N)=NC2(C)C)cc1NC(=O)Nc1cc(N2C(N)=NC(N)=NC2(C)C)ccc1C.Cl.Cl | – | -0.1 days | -0.1 days | – | – | -0.1 days | – | Toxic [8]: 3 |
